Source: ChEMBL document CHEMBL5137084 (J Med Chem, 2022)

Columns and labels:
[1] = Metabolic stability of the compound in carboxylesterase 1 knockout mouse liver assessed as parent compound remaining at 10 uM measured after 1 hr in by UPLC analysis; assay type: ADME, tissue-based
Procedure, shortened: (§1)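 Plasma, or liver or brain homogenised 10-fold in 0.1 M potassium phosphate buffer, from CES1−/− mice. Spiked with 10 μM prodrug (final) and shaken at 37 °C for 1 h, in triplicate. Samples at 0 and 1 h were quenched with three volumes of acetonitrile containing losartan. Intact prodrug was measured by UHPLC-orbitrap MS and expressed as % remaining, mean ± SE.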

[2] = Metabolic stability of the compound in carboxylesterase 1 knockout mouse plasma assessed as parent compound remaining at 10 uM measured after 1 hr in by UPLC analysis; assay type: ADME, cell-free; procedure, shortened: as §1
[3] = Metabolic stability of the compound in carboxylesterase 1 knockout mouse brain assessed as parent compound remaining at 10 uM measured after 1 hr in by UPLC analysis; assay type: ADME, tissue-based; procedure, shortened: as §1
[4] = Prodrug conversion in carboxylesterase 1 knockout C57BL/6 mouse plasma assessed as AUC of 2,6-Dimethoxy-4-(4-phenyl-5-thiophen-2-yl-1H-imidazol-2-yl)phenol at 15.12 mg/kg, po administered as single dose measured upto 8 hrs by LC-MS/MS analysis; assay type: ADME, organism-based; design: time < 8 hrs, dose 15.12 mg/kg, route po; conditions: in vivo
[5] = Prodrug conversion in carboxylesterase 1 knockout C57BL/6 mouse brain assessed as AUC of 2,6-Dimethoxy-4-(4-phenyl-5-thiophen-2-yl-1H-imidazol-2-yl)phenol at 15.12 mg/kg, po administered as single dose measured upto 8 hrs by LC-MS/MS analysis; assay type: ADME, organism-based; design: time < 8 hrs, dose 15.12 mg/kg, route po; conditions: in vivo
[6] = Prodrug conversion in carboxylesterase 1 knockout C57BL/6 mouse brain assessed as Cmax of 2,6-Dimethoxy-4-(4-phenyl-5-thiophen-2-yl-1H-imidazol-2-yl)phenol at 15.12 mg/kg, po administered as single dose measured upto 8 hrs by LC-MS/MS analysis; assay type: ADME, organism-based; design: dose 15.12 mg/kg, time < 8 hrs, route po; conditions: in vivo
[7] = Half life in carboxylesterase 1 knockout C57BL/6 mouse plasma at 15.12 mg/kg, po administered as single dose measured upto 8 hrs by LC-MS/MS analysis; assay type: ADME, organism-based
[8] = Tmax in carboxylesterase 1 knockout C57BL/6 mouse plasma at 15.12 mg/kg, po administered as single dose measured upto 8 hrs by LC-MS/MS analysis; assay type: ADME, organism-based
[9] = Stability in carboxylesterase 1 knockout C57BL/6 mouse brain assessed as intact compound level at 15.12 mg/kg, po administered as single dose measured upto 8 hrs by LC-MS/MS analysis; assay type: ADME, organism-based; conditions: read-out: Stability
[10] = Prodrug conversion in carboxylesterase 1 knockout C57BL/6 mouse brain assessed as increase in 2,6-Dimethoxy-4-(4-phenyl-5-thiophen-2-yl-1H-imidazol-2-yl)phenol release at 15.12 mg/kg, po administered as single dose measured after 2 hrs by LC-MS/MS analysis; assay type: ADME, organism-based; conditions: in vivo
[11] = Half life in carboxylesterase 1 knockout C57BL/6 mouse brain at 15.12 mg/kg, po administered as single dose measured upto 8 hrs by LC-MS/MS analysis; assay type: ADME, organism-based
[12] = Stability in carboxylesterase 1 knockout C57BL/6 mouse plasma assessed as intact compound level at 15.12 mg/kg, po administered as single dose measured upto 8 hrs by LC-MS/MS analysis; assay type: ADME, organism-based; conditions: read-out: Stability
[13] = Prodrug conversion in carboxylesterase 1 knockout C57BL/6 mouse plasma assessed as Cmax of 2,6-Dimethoxy-4-(4-phenyl-5-thiophen-2-yl-1H-imidazol-2-yl)phenol at 15.12 mg/kg, po administered as single dose measured upto 8 hrs by LC-MS/MS analysis; assay type: ADME, organism-based; design: dose 15.12 mg/kg, time < 8 hrs, route po; conditions: in vivo
[14] = Tmax in carboxylesterase 1 knockout C57BL/6 mouse brain at 15.12 mg/kg, po administered as single dose measured upto 8 hrs by LC-MS/MS analysis; assay type: ADME, organism-based
[15] = Prodrug conversion in carboxylesterase 1 knockout C57BL/6 mouse brain assessed as increase in 2,6-Dimethoxy-4-(4-phenyl-5-thiophen-2-yl-1H-imidazol-2-yl)phenol release at 10 mg/kg, po administered as single dose measured after 2 hrs by LC-MS/MS analysis; assay type: ADME, organism-based; conditions: in vivo
[16] = Prodrug conversion in carboxylesterase 1 knockout C57BL/6 mouse plasma assessed as increase in 2,6-Dimethoxy-4-(4-phenyl-5-thiophen-2-yl-1H-imidazol-2-yl)phenol release at 10 mg/kg, po administered as single dose measured after 2 hrs by LC-MS/MS analysis; assay type: ADME, organism-based; conditions: in vivo
[17] = Half life in carboxylesterase 1 knockout C57BL/6 mouse brain at 10 mg/kg, po administered as single dose measured upto 8 hrs by LC-MS/MS analysis; assay type: ADME, organism-based
Procedure, shortened: (§2)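 Cardiac blood is spun to plasma and brains are flash frozen. Intact prodrug and released parent are quantified by LC-MS/MS against matrix-matched standards. Parameters come from non-compartmental analysis; mean ± SEM.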

[18] = Tmax in carboxylesterase 1 knockout C57BL/6 mouse plasma at 10 mg/kg, po administered as single dose measured upto 8 hrs by LC-MS/MS analysis; assay type: ADME, organism-based; procedure, shortened: as §2
[19] = Cmax in carboxylesterase 1 knockout C57BL/6 mouse brain at 10 mg/kg, po administered as single dose measured upto 8 hrs by LC-MS/MS analysis; assay type: ADME, organism-based; design: time < 8 hrs, dose 10 mg/kg, route po; conditions: in vivo; procedure, shortened: as §2
[20] = Drug release in carboxylesterase 1 knockout C57BL/6 mouse brain at 10 mg/kg, po administered as single dose measured after 2 hrs by LC-MS/MS analysis; assay type: ADME, organism-based; conditions: in vivo
Procedure, shortened: (§3)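 Mice are killed 2 h post-dose by CO2, with cardiac-puncture plasma and whole brain taken. After acetonitrile/losartan extraction, released parent and intact prodrug are measured by LC-MS/MS. Brain-to-plasma ratio is computed from released-parent levels; mean ± SEM.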

[21] = Tmax in carboxylesterase 1 knockout C57BL/6 mouse brain at 10 mg/kg, po administered as single dose measured upto 8 hrs by LC-MS/MS analysis; assay type: ADME, organism-based; procedure, shortened: as §2
[22] = Brain to plasma ratio in carboxylesterase 1 knockout C57BL/6 mouse at 10 mg/kg, po administered as single dose measured after 2 hrs by LC-MS/MS analysis; assay type: ADME, organism-based; procedure, shortened: as §3
[23] = Drug release in carboxylesterase 1 knockout C57BL/6 mouse plasma at 10 mg/kg, po administered as single dose measured after 2 hrs by LC-MS/MS analysis; assay type: ADME, organism-based; conditions: in vivo, read-out: Activity; procedure, shortened: as §3
[24] = Half life in carboxylesterase 1 knockout C57BL/6 mouse plasma at 10 mg/kg, po administered as single dose measured upto 8 hrs by LC-MS/MS analysis; assay type: ADME, organism-based; procedure, shortened: as §2
[25] = AUC in carboxylesterase 1 knockout C57BL/6 mouse plasma at 10 mg/kg, po administered as single dose measured upto 8 hrs by LC-MS/MS analysis; assay type: ADME, organism-based; design: time < 8 hrs, dose 10 mg/kg, route po; conditions: in vivo; procedure, shortened: as §2
[26] = Cmax in carboxylesterase 1 knockout C57BL/6 mouse plasma at 10 mg/kg, po administered as single dose measured upto 8 hrs by LC-MS/MS analysis; assay type: ADME, organism-based; design: time < 8 hrs, dose 10 mg/kg, route po; conditions: in vivo; procedure, shortened: as §2
[27] = AUC in carboxylesterase 1 knockout C57BL/6 mouse brain at 10 mg/kg, po administered as single dose measured upto 8 hrs by LC-MS/MS analysis; assay type: ADME, organism-based; design: time < 8 hrs, dose 10 mg/kg, route po; conditions: in vivo; procedure, shortened: as §2
[28] = Prodrug conversion in carboxylesterase 1 knockout C57BL/6 mouse assessed as increase in 2,6-Dimethoxy-4-(4-phenyl-5-thiophen-2-yl-1H-imidazol-2-yl)phenol release at 10 mg/kg, po administered as single dose measured after 2 hrs by LC-MS/MS analysis; assay type: ADME, organism-based; conditions: in vivo
[29] = Stability in carboxylesterase 1 knockout C57BL/6 mouse assessed as intact compound level at 10 mg/kg, po administered as single dose measured upto 8 hrs by LC-MS/MS analysis; assay type: ADME, organism-based; conditions: in vivo, read-out: Stability
[30] = Ratio of prodrug conversion in carboxylesterase 1 knockout C57BL/6 mouse brain to plasma assessed as 2,6-Dimethoxy-4-(4-phenyl-5-thiophen-2-yl-1H-imidazol-2-yl)phenol release at 10 mg/kg, po administered as single dose measured after 2 hrs by LC-MS/MS analysis; assay type: ADME, organism-based; procedure, shortened: as §3

Compound: COc1cc(-c2nc(-c3ccccc3)c(-c3cccs3)[nH]2)cc(OC)c1OCOP(=O)(O)O
- Stability [1]: 21%
- Stability [2]: 96%
- Stability [3]: 1%

Compound: COc1cc(-c2nc(-c3ccccc3)c(-c3cccs3)[nH]2)cc(OC)c1OC(=O)N1CCC(N2CCCCC2)CC1
- AUC [4]: 273.4 pmol·h/g
- AUC [5]: 187.1 pmol·h/g
- Cmax [6]: 403 pmol·h/g
- half-life [7]: 84 min
- Tmax [8]: 60 min
- Stability [2]: 90%
- concentration at 8 h [9]: 86.5 nM
- Stability [3]: 48%
- Drug metabolism [10]: 72.3 nM
- half-life [11]: 180 min
- concentration at 8 h [12]: 195 nM
- Cmax [13]: 148.9 pmol·h/g
- Tmax [14]: 60 min

Compound: CCCCCNC(=O)Oc1c(OC)cc(-c2nc(-c3ccccc3)c(-c3cccs3)[nH]2)cc1OC
- Stability [1]: 83%
- Stability [2]: 60%
- Stability [3]: 68%

Compound: COc1cc(-c2nc(-c3ccccc3)c(-c3cccs3)[nH]2)cc(OC)c1OC(=O)C1=CN(C)C=CC1
- Stability [1]: 22%
- Stability [2]: 52%
- Stability [3]: 46%
- Drug metabolism [15]: 2.2 nM
- Drug metabolism [16]: 28.3 nM

Compound: COc1cc(-c2nc(-c3ccccc3)c(-c3cccs3)[nH]2)cc(OC)c1OP(=O)(O)O
- Stability [1]: 55%
- Stability [2]: 91%
- Stability [3]: 102%

Compound: COc1cc(-c2nc(-c3cccs3)c(-c3ccccc3)[nH]2)cc(OC)c1O
- half-life [17]: 37.8 min
- Tmax [18]: 30 min
- Cmax [19]: 60 pmol/g
- Stability [1]: 98%
- Activity [20]: 4.9 nM
- Tmax [21]: 30 min
- Kp at 2 h [22]: 0.1
- Stability [2]: 103%
- Stability [3]: 89%
- concentration [23]: 23 nM
- half-life [24]: 27.6 min
- AUC [25]: 0.27 µM·h
- Cmax [26]: 307 nM
- AUC [27]: 52.8 pmol·h/g

Compound: CCCCCCCNC(=O)Oc1c(OC)cc(-c2nc(-c3ccccc3)c(-c3cccs3)[nH]2)cc1OC
- Stability [1]: 97%
- Stability [2]: 60%
- Stability [3]: 84%

Compound: COc1cc(-c2nc(-c3ccccc3)c(-c3cccs3)[nH]2)cc(OC)c1OCOP(=O)(O)OCOC(=O)OC(C)C
- Stability [1]: 11%
- Stability [2]: 100%
- Stability [3]: 79%

Compound: COc1cc(-c2nc(-c3ccccc3)c(-c3cccs3)[nH]2)cc(OC)c1OC(=O)OC(OC(=O)C(C)(C)C)c1ccccc1 (centres undefined)
- Stability [1]: 80%
- Stability [2]: 83%
- Stability [3]: 69%

Compound: COc1cc(-c2nc(-c3ccccc3)c(-c3cccs3)[nH]2)cc(OC)c1OC(C)=O
- Stability [1]: 0%
- Stability [2]: 28%
- Stability [3]: 6%

Compound: CCC1CCCC(CC)N1C(=O)Oc1c(OC)cc(-c2nc(-c3ccccc3)c(-c3cccs3)[nH]2)cc1OC (centres undefined)
- Stability [1]: 51%
- Stability [2]: 78%
- Stability [3]: 90%

Compound: COc1cc(-c2nc(-c3ccccc3)c(-c3cccs3)[nH]2)cc(OC)c1OC(=O)N(C)C
- Stability [1]: 100%
- Drug metabolism [28]: 540.9 nM
- Stability [2]: 96%
- Stability [3]: 100%
- concentration at 8 h [29]: 4300 nM

Compound: CCCCCC(=O)Oc1c(OC)cc(-c2nc(-c3ccccc3)c(-c3cccs3)[nH]2)cc1OC
- Stability [1]: 1%
- Stability [2]: 13%
- Stability [3]: 63%
- Drug metabolism [15]: 36.5 nM
- BPR [30]: 0.1
- Drug metabolism [16]: 355 nM

Compound: CCCCCN(C)C(=O)Oc1c(OC)cc(-c2nc(-c3ccccc3)c(-c3cccs3)[nH]2)cc1OC
- Stability [1]: 85%
- Stability [2]: 50%
- Stability [3]: 86%

Compound: COc1cc(-c2nc(-c3ccccc3)c(-c3cccs3)[nH]2)cc(OC)c1OC(=O)N1C2CCCC1CC2
- Stability [1]: 95%
- Stability [2]: 85%
- Stability [3]: 76%

Compound: COc1cc(-c2nc(-c3ccccc3)c(-c3cccs3)[nH]2)cc(OC)c1OC(=O)C(C)(C)C
- Stability [1]: 0%
- Stability [2]: 1%
- Stability [3]: 93%

Compound: COc1cc(-c2nc(-c3ccccc3)c(-c3cccs3)[nH]2)cc(OC)c1OC(=O)N1C2CCC1CC(N1CCCCC1)C2 (centres undefined)
- Stability [1]: 78%
- Stability [2]: 87%
- Stability [3]: 84%
